Activity calls are given as the source filed them. The rule behind the calls is not given here.
Key:
Mus musculus = test: In vivo inhibition of MAGL in C57Bl6 mouse assessed as increase in 2-AG levels in brain at 1 mg/kg, sc measured at 2 hrs by LC-MS/MS method; format: functional, organism-based
Procedure, shortened: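 C57Bl6 mice, 7 weeks old, 4 per cage, food and water ad libitum, dosed subcutaneously in DMSO/Cremophor/saline (5:5:90, v/v/v). Brains taken after isoflurane, cardiac puncture and cervical dislocation at 0.5, 1, 2, 4, 8, 12 and 24 h (3 mice per time point); vehicle group at 1 h. Frozen in liquid nitrogen, homogenized in 3 volumes PMSF/NH4OAc buffer pH 2.0, d5-2-AG internal standard, ACN extraction, LC-MS/MS (positive ESI, SRM).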

[1] = molecular target: T1, Platelet-activating factor acetylhydrolase (Homo sapiens) (UniProt Q13093); test: Inhibition of human PLA2G7 at 1 to 10 uM relative to control
T1 sequence (whole entry): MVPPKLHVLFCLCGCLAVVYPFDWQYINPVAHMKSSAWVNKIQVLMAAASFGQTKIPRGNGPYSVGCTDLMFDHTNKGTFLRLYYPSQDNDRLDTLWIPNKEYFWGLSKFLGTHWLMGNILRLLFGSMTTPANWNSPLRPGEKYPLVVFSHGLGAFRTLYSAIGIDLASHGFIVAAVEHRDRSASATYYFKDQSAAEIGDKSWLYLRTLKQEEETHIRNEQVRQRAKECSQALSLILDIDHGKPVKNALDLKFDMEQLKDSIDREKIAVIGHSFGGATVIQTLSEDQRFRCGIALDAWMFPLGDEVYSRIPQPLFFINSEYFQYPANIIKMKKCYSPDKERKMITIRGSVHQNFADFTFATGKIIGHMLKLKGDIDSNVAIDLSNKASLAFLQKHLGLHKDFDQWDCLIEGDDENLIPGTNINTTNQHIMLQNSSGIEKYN

Brain [2] = test: Unbound drug level in C57Bl6 mouse brain at 1 mg/kg, sc at 0.5 hrs; format: ADME, organism-based; conditions: in vivo
Procedure, shortened: (§1)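 Subcutaneous dosing of C57Bl6 mice in DMSO/Cremophor/saline (5:5:90). Plasma (NaF/K2EDTA tubes) and cerebellum collected at 0.5–24 h, 3 mice per time point. Cerebellum diluted 1:4 (w/v) with water and homogenized; samples deproteinated with methanol/acetonitrile plus internal standard, then HPLC-MS/MS. LLOQ 1.0 ng/mL plasma, 0.5 ng/mL brain homogenate. PK parameters by noncompartmental analysis.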

[3] = molecular target: T2, Monoglyceride lipase (Homo sapiens) (UniProt Q99685); test: Ratio of Kinact to Ki for human recombinant MAGL using 7-HCA as substrate after 60 mins by fluorescence assay
T2 sequence (whole entry): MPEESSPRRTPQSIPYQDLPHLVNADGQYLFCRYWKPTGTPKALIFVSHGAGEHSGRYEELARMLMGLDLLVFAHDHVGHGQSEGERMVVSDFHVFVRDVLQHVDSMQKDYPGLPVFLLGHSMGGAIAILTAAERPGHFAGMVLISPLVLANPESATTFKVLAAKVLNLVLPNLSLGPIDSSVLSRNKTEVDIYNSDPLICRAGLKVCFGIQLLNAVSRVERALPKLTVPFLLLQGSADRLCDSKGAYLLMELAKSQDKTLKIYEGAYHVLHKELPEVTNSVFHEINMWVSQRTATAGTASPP
Procedure, shortened: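 Run as the MAGL 7-HCA assay, but substrate added with no preincubation (T = 0), fluorescence read every minute at decreasing compound concentrations to give progress curves. kobs from each curve; kinact/KI from a plot of kobs against compound concentration.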

Brain [4] = test: Ratio of unbound drug level in C57Bl6 mouse brain at 10 mg/kg, sc to 1 mg/kg, sc; format: ADME, organism-based; conditions: in vivo; procedure, shortened: as §1

inhibition [1] | Drug uptake(free) (Brain [2]) | Ratio [3] | Ratio (Brain [4]) | SMILES | inhibition (Mus musculus)
 |  |  |  | O=C(OC(C(F)(F)F)C(F)(F)F)N1CCC(c2ccn(-c3ccccc3)n2)CC1 | Active
> 70% | 0.02 nM | 1.14e+06 M⁻¹ s⁻¹ | 100 | O=C(OC(C(F)(F)F)C(F)(F)F)N1CC(c2ccn(-c3ccccc3)n2)C1 | 

Reference: ChEMBL document CHEMBL4028902, “Azetidine and Piperidine Carbamates as Efficient, Covalent Inhibitors of Monoacylglycerol Lipase” (J Med Chem, 2017)
